SUMO1-SIM PPI: alters human SUMO1 binding to SIM partners | P63165 | SUMO1 binding to a labelled peptide, TR-FRET, 1 h | inhibition, % at 20 µM | actives 0.33% (n = 360,000) | AID 602429; in the data active = inhibition above about 37%
Target sequence (P63165 whole entry, looked up): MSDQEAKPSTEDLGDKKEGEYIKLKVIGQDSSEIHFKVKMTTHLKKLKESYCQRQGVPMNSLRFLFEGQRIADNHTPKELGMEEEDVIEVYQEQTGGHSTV
Scp1 inh: blocks human Scp-1 phosphatase activity | actives 0.88% (n = 340,000) | Q9GZU7 | inhibition, % at 20 µM | Recombinant Scp1, phosphopeptide, malachite green phosphate absorbance;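 active = inhibition above about 50% at 20 µM, limit read from the data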;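 also: plate controls were DMSO wells with enzyme for no effect and wells lacking enzyme for full effect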
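Material – SCP-1 phosphatase catalytic domain, residues 76-261 · Buffer or medium – Acidic Tris acetate buffer with magnesium and detergent · Also added – Phospho 17-mer peptide substrate · Compound – single 20 µM dose, 1% DMSO · Times – 45 min room-temperature reaction, 5 min colour, 30 min stabiliser · Technique – Phosphate-binding colour reagent, absorbance read at 630 nm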
STEP inh: inhibitors of human striatal-enriched phosphatase STEP; P54829; recombinant STEP, OMFP fluorogenic substrate, fluorescence; inhibition, % at 20 µM; actives 0.25% (n = 360,000);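 active = inhibition at 20 µM, scaled per plate between control wells, above about 37%, limit read from the data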;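 also: 0% = DMSO with enzyme and substrate and 100% = substrate only without enzyme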
Target sequence (P54829 whole entry, looked up): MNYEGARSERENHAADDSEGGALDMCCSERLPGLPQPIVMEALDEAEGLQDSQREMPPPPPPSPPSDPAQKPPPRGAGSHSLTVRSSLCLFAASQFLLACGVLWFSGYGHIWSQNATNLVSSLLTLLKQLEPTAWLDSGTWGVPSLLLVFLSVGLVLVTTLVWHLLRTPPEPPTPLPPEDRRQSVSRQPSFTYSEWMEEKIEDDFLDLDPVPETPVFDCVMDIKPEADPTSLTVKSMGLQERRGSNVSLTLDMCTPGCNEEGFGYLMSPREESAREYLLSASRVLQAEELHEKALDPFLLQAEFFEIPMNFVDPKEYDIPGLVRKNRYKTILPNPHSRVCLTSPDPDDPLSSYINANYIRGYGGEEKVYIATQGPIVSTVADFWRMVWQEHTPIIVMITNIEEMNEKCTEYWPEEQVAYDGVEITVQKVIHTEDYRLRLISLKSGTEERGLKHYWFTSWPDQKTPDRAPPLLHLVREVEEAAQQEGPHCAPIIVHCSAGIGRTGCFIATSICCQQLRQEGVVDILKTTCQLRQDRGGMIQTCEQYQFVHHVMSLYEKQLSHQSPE
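Measure: Control-normalized % inhibition with plate pattern correction | Test system: STEP phosphatase, cell-free reaction | Medium: pH 6.0 Bis-Tris with DTT and Tween 20 | Technique: Fluorescence, 480/540 nm | Times: Reaction 20 min, ambient temperature | Doses: Single compound dose of 20 µM, 1% DMSO final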
DNMT1 inh: inhibitors of human DNMT1; P26358; AID 588458; DNMT1 molecular beacon, Hinp1I cleavage, fluorescence; inhibition (reported as % activation of signal), % at 10 µM; actives 0.83% (n = 360,000); in the data active = inhibition above about 50%
GRK2 inh: inhibitors of human GRK2 displacing RNA aptamer. P25098. bead flow cytometry, FAM-aptamer displacement from GRK2. inhibition of aptamer binding, % at 10 µM. actives 0.59% (n = 330,000). AID 488847;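 active = inhibition of aptamer binding above 40%, roughly 3 SD of noise, on plates passing a quality check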;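 also: median bead fluorescence of bound FAM aptamer so fluorescent compounds give negative values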
LMPTP inh: LMPTP (human) inhibition; recombinant LMPTP-A, OMFP fluorogenic substrate, fluorescence intensity; inhibition, % at 20 µM; actives 0.22% (n = 360,000); P24666;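 active = compounds that cut the enzyme signal by at least half of the control window in the single-dose screen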;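 also: plate controls were DMSO wells with enzyme plus substrate for no effect and substrate without enzyme for full effect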
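Assay system: LMPTP-A enzyme. Input: 0.625 nM LMPTP-A final. Probe or stimulus: 400 µM OMFP. Compound dosing: single 20 µM dose. Schedule: 50 min dark incubation at room temperature. Detection: fluorescence intensity of OMFP turnover product. Read-out: percent inhibition versus substrate-only and uninhibited controls. Benchmarks: no-enzyme low control, uninhibited high control.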
DNMT1 interf DR: beacon fluorescence artifact, dose response counter-screen; shares compounds with DNMT1 inh; molecular beacon fluorescence, spectral interference counter-screen; IC50, µM; 200 tested, under 10 active; call rule not given here
DNMT1 confirm: confirmation of human DNMT1 inhibitors | actives 8% (n = 2,300) | inhibition, % at 10 µM | shares compounds with DNMT1 inh | DNMT1 molecular beacon HinP1I cleavage, fluorescence;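 active = average inhibition of at least 30% in the single-concentration confirmation test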
Beacon interf: counter-screen for DNMT1 inhibitors: spectral interference; shares compounds with DNMT1 inh; DNMT1 molecular beacon spectral interference counterscreen, fluorescence 485/520; activation (fluorescence interference), % at 10 µM; actives 1% (n = 2,300); AID 602387;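 active = activation of at least 30% at 10 µM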;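 also: DNMT1 catalytic domain with a HinP1I cleavage step and a FAM/dabcyl DNA beacon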
* marks the source's active call; other numbers are inactive results; x = no result given. Hits are enriched below; roughly 2.2% of the tested compounds scored in any of these assays.

SMILES	SUMO1-SIM PPI	Scp1 inh	STEP inh	DNMT1 inh	GRK2 inh	LMPTP inh	DNMT1 confirm	Beacon interf	others
Cc1ccc(NC(=O)CCC(=O)OCC(=O)c2ccc(-c3ccccc3)cc2)cc1	3	-4	0	51*	0	1	5	0
CC(C)S(=O)(=O)NC(=O)C1(C)CCN1C(=O)Cc1ccccc1 (stereo not drawn)	1	x	-1	-3	x	-2	x	x
Nc1c(N(CCC2=CCCCC2)C(=O)COc2ccc(F)cc2Cl)c(=O)[nH]c(=O)n1Cc1ccccc1	2	-10	3	54*	x	-2	2	2
COc1ccc(CN2C(=O)C(CC(=O)NCC3CCCCC3)CC(C(=O)N(C(C)C)C(C)C)=C2C)cc1 (stereo not drawn)	2	x	2	-2	x	0	x	x
O=C1CCC/C(=N/NC(=O)C2CCN(S(=O)(=O)c3cccs3)CC2)C1	0	-7	-3	71*	4	-1	1	4
CN1CCCC(C)(C(=O)Nc2ccc(-n3cccc3)cc2)C1 (stereo not drawn)	-5	x	-3	-2	x	1	x	x
COc1ccc(-c2ccc3c(=O)cc(-c4ccsc4)oc3c2)cn1	19	1	-2	53*	0	33	1	2
C/C(=N\NC(=O)c1ccccc1O)C1C(=O)c2ccccc2C1=O	12	-8	0	-18	2	2	x	x
CCc1ccccc1NC(=O)c1ccc2nc(N3CCOCC3)sc2c1	-2	10	0	-1	0	0	x	x
CCc1nnc(NS(=O)(=O)c2ccc(NC(=S)NC(=O)/C=C/c3ccc(C(C)C)cc3)cc2)s1	27	-10	0	62*	0	4	33*	-4	DNMT1 interf DR=>99
COc1ccc(Cl)cc1S(=O)(=O)N1CCC(C(=O)NC2CC2)CC1	-2	-2	-1	0	0	1	x	x
Cc1ccc(C)c(SCC(=O)NC(=O)NC2CCCC2)c1	-2	-1	-1	74*	13	1	2	3
Nc1c(N(CCC2=CCCCC2)C(=O)COc2ccc([N+](=O)[O-])cc2)c(=O)[nH]c(=O)n1Cc1ccccc1	-2	-4	1	58*	x	-3	0	4
COc1ccccc1NC(=O)c1cc(=O)[nH]c2ccccc12	1	-10	4	-16	0	-1	x	x
CN(c1ccccc1)c1ccc(/C=C(\CCC(=O)O)c2nc3ccccc3s2)cc1[N+](=O)[O-]	10	8	1	74*	1	3	27	-4	DNMT1 interf DR=>99
O=C(c1cc(-c2ccncc2)nc2ccccc12)N1CCCC(C(F)(F)F)C1 (stereo not drawn)	-4	x	-2	1	x	-1	x	x
CSc1nnc2c3cc(C)ccc3n(Cc3ccccc3)c2n1	-7	11	10	77*	0	22	-3	-6
CN(C)CCc1cc2c(c3c1ccc1ccccc13)OCO2	-15	-4	4	60*	0	-1	37*	6	DNMT1 interf DR=>99
Cn1c2ccccc2c2c(=O)oc3ccccc3c21	-2	1	4	52*	0	8	29	-2	DNMT1 interf DR=>99
COc1ccc(C(=O)c2sc(Nc3ccccc3)nc2N)cc1	-4	-2	2	89*	2	2	2	5
O=C(N/N=C/c1ccco1)c1cccc(S(=O)(=O)Nc2ccccc2Cl)c1	26	35	2	56*	18	5	2	2
O=C(CN(Cc1ccc(F)cc1)S(=O)(=O)c1ccc(S(=O)(=O)N2CCOCC2)cc1)Nc1ccccc1	3	-7	-2	1	0	2	x	x
CCOC(=O)c1c(NC(=O)COC(=O)Cn2c(C)nc3ccccc32)sc2c1CCCC2	-9	5	10	65*	2	27	5	1
CCOc1ccccc1NC(=O)c1ccc(OCC)c([N+](=O)[O-])c1	0	-7	3	2	0	-1	x	x
CCn1ccnc1CN(C)Cc1cn(-c2ccc(C)cc2)nc1-c1ccc(F)cc1	-1	-4	3	60*	0	2	2	6
SMILES	SUMO1-SIM PPI	Scp1 inh	STEP inh	DNMT1 inh	GRK2 inh	LMPTP inh	DNMT1 confirm	Beacon interf	others
S=c1[nH]nc(-c2cccc(Cl)c2)n1/N=C/c1ccc(-c2ccccc2Br)o1	-1	-20	-1	62*	3	4	13	0
CCOC(=O)c1c(NC(=O)N/N=C/c2ccccc2OCC)sc(C(C)=O)c1C	1	-3	1	56*	x	2	4	2
CC1(C(=O)Nc2cccc3ncccc23)CCN1C(=O)Cc1ccc(-c2ccccc2)cc1 (stereo not drawn)	-1	x	2	-7	x	1	x	x
CCOC(=O)c1sc2nc(N3CCOCC3)c3c(c2c1N)CCC3	-17	-17	2	-12	0	3	x	x
CC(/C=N/n1c(-c2ccc(C)cc2)n[nH]c1=S)=C\c1ccco1	-5	7	2	3	3	1	x	x
CCN(CC(=O)Nc1ccccc1C(F)(F)F)C(=O)c1ccccc1Cc1ccccc1	1	2	1	0	0	1	x	x
CCOC(=O)c1c(N)n(CCOC(=O)c2cccs2)c2nc3ccccc3nc12	38	0	5	100*	2	4	7	6
Cc1cc(NS(=O)(=O)c2ccc(NC(=O)c3cc(-c4cccnc4)nc4ccc(Cl)cc34)cc2)no1	4	2	-1	2	0	0	x	x
C[C@@H]1NC(=O)c2cc([N+](=O)[O-])cc(I)c2OCC[C@@H](C(N)=O)NC(=O)[C@H](CCCCN)NC1=O	-21	-8	2	4	0	-2	x	x
Cc1ccc(NC(=O)c2cc(-c3ccc(F)cc3)on2)cc1C	5	-7	-5	2	5	0	x	x
O=C(Nc1ncnc2c1ncn2[C@@H]1O[C@H](/C=C/C(=O)N2CCN(c3ccc(F)cc3)CC2)[C@@H](O)[C@H]1O)c1ccccc1	-2	x	2	2	x	-1	x	x
COc1ccc(S(=O)(=O)Nc2ccc3c(c2)C(=O)N([C@H](C)CO)C[C@H](C)[C@@H](CN(C)Cc2ccncc2)OCCCC[C@@H](C)O3)cc1	3	x	-1	1	x	-2	x	x
CCOC(=O)[C@]12CCCC=C1N(Cc1ccc3c(c1)OCO3)C(=O)[C@H](CC(=O)N1CCCCC1)C2	-3	x	x	x	x	-1	x	x
O=c1c(-c2c(O)cc(O)c3c(=O)cc(-c4ccc(O)cc4)oc23)c(-c2ccc(O)cc2)oc2cc(O)cc(O)c12	50*	53*	-3	93*	3	15	12	7

Bioassay records (PubChem BioAssay)
